Data taken from ChEMBL document CHEMBL1158487, “Small molecule chloropyramine hydrochloride (C4) targets the binding site of focal adhesion kinase and vascular endothelial growth factor receptor 3 and suppresses breast cancer growth in vivo” (J Med Chem, 2009).
Active and inactive are the calls of the source. No cut-off for these calls is given here.

Legend:
T47D = assay: Cytotoxicity against human T47D cells after 72 hrs by MTS assay; type: functional, cell-based
Summary of the method: (§1)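 MTS viability assay, read as mitochondrial dehydrogenase activity of metabolically active cells. Cells were seeded at 5.0 × 10^3 per well and attached overnight. Fresh medium with or without compound was added, followed by 72 h exposure at increasing concentrations. Error shown as ±SEM.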

MCF7 [1] = assay: Cytotoxicity against human MCF7 cells expressing VEGFR3 assessed as cell viability after 48 hrs by MTS assay; type: functional, cell-based
Summary of the method: (§2)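 Viability measured by MTS after 48 h exposure. Cells were seeded at 5.0 × 10^3 per well and attached overnight before compound-containing medium was added. BT474 is a […] subclone grown in RPMI-1640 with 10% FBS and 250 µg/ml insulin. MCF7 stable clones carried either empty pcDNA3 or VEGFR-3. Mean ± SEM, ≥3 experiments, two-tailed t test.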

[2] = target: Focal adhesion kinase 1/vascular endothelial growth factor receptor 3 (Homo sapiens) (UniProt P35916+Q05397); assay: Disruption of FAK-VEGFR3 binding in human BT474 cells at 10 uM after 24 hrs by immunoprecipitation technique; type: cell-based; details: BT-474
Summary of the method: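 BT474 cells were treated for 24 h with increasing concentrations and then lysed. Lysates were immunoprecipitated with anti-VEGFR-3 antibody, and co-precipitated FAK was detected by western blot.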

[3] = target: Focal adhesion kinase 1 (Homo sapiens) (UniProt Q05397); assay: Inhibition of FAK phosphorylation in human MCF7 cells expressing VEGFR3 cells assessed as decrease in total phosphorylation at 10 uM after 24 hrs by immunoprecipitation technique; type: cell-based
Summary of the method: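 MCF7-VEGFR-3 and BT474 cells were treated for 24 h at 10 µM or 1 µM. FAK was immunoprecipitated and blotted with anti-phosphotyrosine antibody 4G10 to assess total FAK tyrosine phosphorylation.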

[4] = target: Vascular endothelial growth factor receptor 3 (Homo sapiens) (UniProt P35916); assay: Inhibition of VEGFR3 phosphorylation in human BT474 cells assessed as partial dephosphorylation at Tyr1063/1068 activation loop at 1 uM after 24 hrs by Western blotting; type: cell-based; details: BT-474
MCF7 [5] = assay: Induction of apoptosis in human MCF7 cells expressing VEGFR3 assessed as PARP degradation after 48 hrs; type: functional, cell-based
SAOS-2 = assay: Cytotoxicity against human Saos2 cells after 72 hrs by MTS assay; type: functional, cell-based; details: SAOS-2, 72 h; summary of the method: as §1
[6] = target: Vascular endothelial growth factor receptor 3 (Homo sapiens) (UniProt P35916); assay: Inhibition of VEGFR3 phosphorylation in human BT474 cells assessed as partial dephosphorylation at Tyr1063/1068 activation loop after 24 hrs by Western blotting; type: cell-based; details: BT-474
Summary of the method: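 BT474 cells were exposed for 24 h to increasing doses (1 and 10 µM). Western blots of lysates were probed with a phospho-specific VEGFR-3 antibody for Tyr1063/1068 in the kinase activation loop.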

MCF7 [7] = assay: Antiproliferative activity against human MCF7 cells expressing VEGFR3 after 48 hrs by BrdU incorporation assay; type: functional, cell-based
Summary of the method: (§3)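 Cells plated at 2.5 × 10^3 per well and allowed to attach overnight. Fresh growth medium with or without compound was added along with BrdU labelling reagent, and cells were incubated for the set time. BrdU incorporation was then read with a kit per the manufacturer. Data are mean ± SEM of three or more independent experiments, compared by two-tailed Student's t test.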

MIA PaCa-2 = assay: Cytotoxicity against human MIAPaCa2 cells after 72 hrs by MTS assay; type: functional, cell-based; details: MIA PaCa-2, 72 h; summary of the method: as §1
MCF7 [8] = assay: Antiproliferative activity against human MCF7 cells expressing VEGFR3 at 0.1 to 10 uM by BrdU incorporation assay; type: functional, cell-based; details: TDE = time-dependent effect; summary of the method: as §3
BT-474 [9] = assay: Decrease in colocalization of FAK-paxillin complex in human BT474 cells at 10 uM after 24 hrs by confocal microscopy; type: functional; parameters: scale not given: the % may be the effect or the level left
Summary of the method: (§4)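 Cells were treated for 24 h with DMSO or 10 µM compound, then dual-immunostained for FAK (Alexa Fluor 488) together with VEGFR-3 or paxillin (Alexa Fluor 546). Confocal microscopy with scatter-plot analysis gave the percentage of colocalized molecules.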

[10] = target: Focal adhesion kinase 1 (Homo sapiens) (UniProt Q05397); assay: Inhibition of FAK phosphorylation in human BT474 cells assessed as partial dephosphorylation at 1 uM after 24 hrs by Western blotting; type: cell-based; details: BT-474
BT-474 [11] = assay: Antiproliferative activity against human BT474 cells after 48 hrs by BrdU incorporation assay; type: functional, cell-based; summary of the method: as §3
MCF7 [12] = assay: Cytotoxicity against human MCF7 cells expressing VEGFR3 assessed as cell viability at 10 uM after 48 hrs by MTS assay; type: functional; summary of the method: as §2
[13] = target: Vascular endothelial growth factor receptor 3 (Homo sapiens) (UniProt P35916); assay: Inhibition of VEGFR3 phosphorylation in human MCF7 cells expressing VEGFR3 assessed as complete dephosphorylation at Tyr1063/1068 activation loop at 10 uM by Western blotting; type: cell-based
[14] = target: Vascular endothelial growth factor receptor 3 (Homo sapiens) (UniProt P35916); assay: Inhibition of VEGFR3 phosphorylation in human MCF7 cells expressing VEGFR3 assessed as complete dephosphorylation at Tyr1063/1068 activation loop at 1 to 10 uM by Western blotting; type: cell-based; details: TDE = time-dependent effect
A-375 = assay: Cytotoxicity against human A375 cells after 72 hrs by MTS assay; type: functional, cell-based; details: A-375, 72 h; summary of the method: as §1
HT-29 = assay: Cytotoxicity against human HT-29 cells after 72 hrs by MTS assay; type: functional, cell-based; details: HT-29, 72 h; summary of the method: as §1
BT-474 [15] = assay: Cytotoxicity against human BT474 cells assessed as cell viability at 0.1 to 10 uM by MTS assay; type: functional, cell-based
Summary of the method: (§5)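 MTS cell survival assay. Cells were plated at 5.0 × 10^3 per well and allowed to attach overnight, then given fresh medium with or without compound for the designated time. Absorbance was read per the kit protocol. Mean ± SEM of three or more independent experiments.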

COLO 205 = assay: Cytotoxicity against human COLO205 cells assessed as cell viability after 72 hrs by MTS assay; type: functional, cell-based; details: COLO 205, 72 h; summary of the method: as §1
PANC-1 = assay: Cytotoxicity against human PANC1 cells after 72 hrs by MTS assay; type: functional, cell-based; details: PANC-1, 72 h; summary of the method: as §1
[16] = Cytotoxicity against human MCF10A cells assessed as cell viability at 0.1 to 10 uM by MTS assay; type: cell-based; details: mcf-10a; summary of the method: as §5
[17] = target: Vascular endothelial growth factor receptor 3 (Homo sapiens) (UniProt P35916); assay: Inhibition of VEGFR3 phosphorylation in human MCF7 cells expressing VEGFR3 cells assessed as partial dephosphorylation at Tyr1063/1068 activation loop at 1 uM after 24 hrs by Western blotting; type: cell-based
BT-474 [18] = assay: Decrease in colocalization of FAK-VEGFR3 complex in human BT474 cells at 10 uM after 24 hrs by confocal microscopy; type: functional; parameters: scale not given: the % may be the effect or the level left; summary of the method: as §4
MCF7 [19] = assay: Induction of apoptosis in human MCF7 cells expressing VEGFR3 assessed as procaspase 8 activation after 48 hrs; type: functional, cell-based
MCF7 [20] = assay: Antitumor activity against human MCF7 cells expressing VEGFR3 xenografted in nude-foxn1nu mouse assessed as reduction in tumor growth at 30 mg/kg after 21 days relative to control; type: functional, organism-based; parameters: dose 30 mg/kg
[21] = Cytotoxicity against human C8161 cells after 72 hrs by MTS assay; type: functional, cell-based; details: C8161, 72 h; summary of the method: as §1

Chain of Vascular endothelial growth factor receptor 3 (Homo sapiens) (P35916 whole entry): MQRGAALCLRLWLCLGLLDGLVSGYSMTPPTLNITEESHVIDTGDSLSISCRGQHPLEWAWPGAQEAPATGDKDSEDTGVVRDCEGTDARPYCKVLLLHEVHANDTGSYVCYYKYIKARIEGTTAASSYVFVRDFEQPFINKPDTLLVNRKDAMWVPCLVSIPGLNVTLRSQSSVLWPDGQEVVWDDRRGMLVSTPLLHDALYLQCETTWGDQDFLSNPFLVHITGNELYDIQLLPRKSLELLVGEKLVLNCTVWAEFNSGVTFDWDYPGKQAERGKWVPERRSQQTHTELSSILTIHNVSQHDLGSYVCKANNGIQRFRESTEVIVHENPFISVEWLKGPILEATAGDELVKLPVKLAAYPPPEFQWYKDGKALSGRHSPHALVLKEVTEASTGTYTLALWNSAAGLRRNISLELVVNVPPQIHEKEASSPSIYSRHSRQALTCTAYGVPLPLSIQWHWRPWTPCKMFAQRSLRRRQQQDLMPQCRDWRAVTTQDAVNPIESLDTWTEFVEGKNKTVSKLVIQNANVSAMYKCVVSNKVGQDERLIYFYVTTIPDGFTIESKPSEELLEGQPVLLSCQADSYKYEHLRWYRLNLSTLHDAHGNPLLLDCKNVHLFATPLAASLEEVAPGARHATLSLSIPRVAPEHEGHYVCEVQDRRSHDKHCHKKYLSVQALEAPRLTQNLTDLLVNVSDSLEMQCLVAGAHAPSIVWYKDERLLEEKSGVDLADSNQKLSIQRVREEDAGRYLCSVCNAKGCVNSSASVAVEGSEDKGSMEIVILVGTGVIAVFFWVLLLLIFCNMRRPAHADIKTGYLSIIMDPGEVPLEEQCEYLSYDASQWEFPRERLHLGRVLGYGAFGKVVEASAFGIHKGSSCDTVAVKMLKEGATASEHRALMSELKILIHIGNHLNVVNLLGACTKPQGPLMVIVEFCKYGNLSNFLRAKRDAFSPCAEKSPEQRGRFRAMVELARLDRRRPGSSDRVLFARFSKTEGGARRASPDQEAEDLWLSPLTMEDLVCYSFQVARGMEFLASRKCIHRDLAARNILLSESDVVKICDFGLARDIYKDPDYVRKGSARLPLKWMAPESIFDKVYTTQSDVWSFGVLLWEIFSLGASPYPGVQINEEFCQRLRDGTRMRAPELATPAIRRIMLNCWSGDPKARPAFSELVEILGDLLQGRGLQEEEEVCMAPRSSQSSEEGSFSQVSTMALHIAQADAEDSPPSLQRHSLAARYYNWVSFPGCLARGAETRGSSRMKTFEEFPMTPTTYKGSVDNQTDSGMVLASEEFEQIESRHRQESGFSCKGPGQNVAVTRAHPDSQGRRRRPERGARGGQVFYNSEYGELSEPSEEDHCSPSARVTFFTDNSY
Chain of Focal adhesion kinase 1 (Homo sapiens) (Q05397 2-1052 limits assumed): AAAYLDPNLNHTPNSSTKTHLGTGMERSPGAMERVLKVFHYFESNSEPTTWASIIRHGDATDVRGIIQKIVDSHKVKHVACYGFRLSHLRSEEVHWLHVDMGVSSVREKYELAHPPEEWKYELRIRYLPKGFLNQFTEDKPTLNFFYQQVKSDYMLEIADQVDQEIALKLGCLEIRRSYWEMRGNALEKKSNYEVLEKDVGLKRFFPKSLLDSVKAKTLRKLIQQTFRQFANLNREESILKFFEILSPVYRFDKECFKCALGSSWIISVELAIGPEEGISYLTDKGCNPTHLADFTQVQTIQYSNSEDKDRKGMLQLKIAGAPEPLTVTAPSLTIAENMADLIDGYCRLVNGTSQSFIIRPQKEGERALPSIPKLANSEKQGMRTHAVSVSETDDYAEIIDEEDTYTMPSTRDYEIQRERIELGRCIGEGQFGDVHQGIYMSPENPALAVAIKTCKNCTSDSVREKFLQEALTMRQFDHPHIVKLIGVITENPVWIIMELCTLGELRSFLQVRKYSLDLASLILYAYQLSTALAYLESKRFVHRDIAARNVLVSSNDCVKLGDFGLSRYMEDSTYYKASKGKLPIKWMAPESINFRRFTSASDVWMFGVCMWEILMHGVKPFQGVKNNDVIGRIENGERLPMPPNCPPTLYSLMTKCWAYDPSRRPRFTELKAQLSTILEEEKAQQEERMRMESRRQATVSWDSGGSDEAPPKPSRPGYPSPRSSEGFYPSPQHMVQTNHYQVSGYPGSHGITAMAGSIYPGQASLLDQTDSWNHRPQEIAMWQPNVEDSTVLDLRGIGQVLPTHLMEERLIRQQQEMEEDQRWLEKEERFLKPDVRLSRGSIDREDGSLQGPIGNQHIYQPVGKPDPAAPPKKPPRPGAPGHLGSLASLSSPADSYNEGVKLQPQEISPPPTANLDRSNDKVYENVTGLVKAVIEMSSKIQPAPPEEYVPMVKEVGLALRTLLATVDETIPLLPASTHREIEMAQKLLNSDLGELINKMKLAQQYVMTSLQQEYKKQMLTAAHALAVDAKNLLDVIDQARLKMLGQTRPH
Chain of Focal adhesion kinase 1/vascular endothelial growth factor receptor 3 (Homo sapiens) (P35916 whole entry, looked up): as the sequence (P35916 whole entry) above
Chain of Focal adhesion kinase 1/vascular endothelial growth factor receptor 3 (Homo sapiens) (Q05397 whole entry, looked up): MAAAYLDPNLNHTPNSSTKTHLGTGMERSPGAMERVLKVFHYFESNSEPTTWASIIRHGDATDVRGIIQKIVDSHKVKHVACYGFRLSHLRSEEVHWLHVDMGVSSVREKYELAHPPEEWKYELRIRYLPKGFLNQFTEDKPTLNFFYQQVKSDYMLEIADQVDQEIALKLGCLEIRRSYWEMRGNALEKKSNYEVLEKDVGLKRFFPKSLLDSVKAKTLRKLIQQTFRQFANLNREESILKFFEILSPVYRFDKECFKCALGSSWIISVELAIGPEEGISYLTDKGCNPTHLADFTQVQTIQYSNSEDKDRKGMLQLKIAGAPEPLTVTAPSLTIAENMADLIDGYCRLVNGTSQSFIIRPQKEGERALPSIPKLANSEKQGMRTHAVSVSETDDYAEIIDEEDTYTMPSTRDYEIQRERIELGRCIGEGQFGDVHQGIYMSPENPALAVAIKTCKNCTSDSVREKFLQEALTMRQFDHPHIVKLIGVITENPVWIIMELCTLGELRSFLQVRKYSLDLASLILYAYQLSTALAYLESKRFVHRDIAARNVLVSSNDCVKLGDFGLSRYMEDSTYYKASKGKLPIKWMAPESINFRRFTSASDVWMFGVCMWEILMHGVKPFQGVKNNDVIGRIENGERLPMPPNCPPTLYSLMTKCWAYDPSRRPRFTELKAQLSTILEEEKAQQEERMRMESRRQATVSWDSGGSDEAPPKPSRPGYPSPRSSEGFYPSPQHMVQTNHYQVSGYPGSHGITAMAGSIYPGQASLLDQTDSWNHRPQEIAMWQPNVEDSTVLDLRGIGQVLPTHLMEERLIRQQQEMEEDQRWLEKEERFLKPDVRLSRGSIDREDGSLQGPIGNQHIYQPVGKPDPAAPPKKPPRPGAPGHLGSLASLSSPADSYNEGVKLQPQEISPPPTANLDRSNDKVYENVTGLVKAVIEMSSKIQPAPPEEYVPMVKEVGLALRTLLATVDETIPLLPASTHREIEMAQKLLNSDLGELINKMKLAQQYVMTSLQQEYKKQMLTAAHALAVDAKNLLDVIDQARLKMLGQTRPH

Activity [2]: Active
Activity [3]: Active
Activity [4]: Active
Activity [6]: Dose-dependent effect
Activity [10]: Active
Activity [13]: Active
Activity [14]: tde
Activity [17]: Active
Structure (SMILES): CN(C)CCN(Cc1ccc(Cl)cc1)c1ccccn1.Cl [CHLORPYRAMIN HYDROCHLORIDE]
IC50 (T47D): 1000 nM
Activity (MCF7 [1]): Dose-dependent effect
Activity (MCF7 [5]): Dose-dependent effect
IC50 (SAOS-2): 1000 nM
Activity (MCF7 [7]): Dose-dependent effect
IC50 (MIA PaCa-2): 1000 nM
Activity (MCF7 [8]): tde
Activity (BT-474 [9]): 76%
Activity (BT-474 [11]): Dose-dependent effect
fold change (FC) (MCF7 [12]): 2
IC50 (A-375): 1000 nM
IC50 (HT-29): 1000 nM
Activity (BT-474 [15]): Active
IC50 (COLO 205): 1000 nM
IC50 (PANC-1): 1000 nM
Activity [16]: Active
Activity (BT-474 [18]): 45%
Activity (MCF7 [19]): Dose-dependent effect
Activity (MCF7 [20]): inactive
IC50 [21]: 1000 nM
